Screens (PubChem BioAssay)
An excerpt weighted towards active compounds, which were near 3.2% of everything screened.
OX1R antag-1: antagonists of human orexin 1 receptor; O43613; CHO/OX1R cells, Fluo-8 calcium fluorescence, orexin A; inhibition, % at 5 µM; 330,000 compounds, 0.43% hits; AID 434989;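 active = inhibition above its plate's threshold, mean inhibition of all tested compounds on the plate plus 3 SD, cut at about 37% in these data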;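 also: 0% = orexin A challenge wells and 100% = SB-334867-A antagonist wells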
Target sequence (O43613 whole entry, looked up): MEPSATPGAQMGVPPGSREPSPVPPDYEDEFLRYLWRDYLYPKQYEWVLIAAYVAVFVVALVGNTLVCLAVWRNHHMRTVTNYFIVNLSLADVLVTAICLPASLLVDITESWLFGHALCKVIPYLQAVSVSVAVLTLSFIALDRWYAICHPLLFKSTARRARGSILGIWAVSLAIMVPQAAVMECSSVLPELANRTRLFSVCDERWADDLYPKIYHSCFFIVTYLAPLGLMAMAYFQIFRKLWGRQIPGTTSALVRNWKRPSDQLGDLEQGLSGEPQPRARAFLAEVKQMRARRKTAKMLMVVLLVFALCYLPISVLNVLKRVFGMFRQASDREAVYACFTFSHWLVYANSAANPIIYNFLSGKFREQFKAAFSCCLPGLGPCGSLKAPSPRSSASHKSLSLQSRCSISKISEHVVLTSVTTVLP
TRPN1 ag: activates the zebrafish TRPN1 channel; HEK293 zebrafish TRPN1-YFP, Fluo-8 calcium fluorescence; 100% = response to 87 µM carbachol; activation, % at 3 µM; 220,000 compounds, 0.18% hits; AID 1424;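 active = activation above its plate's cutoff, the mean activation of test wells on that plate plus 3 SD, cut at about 19% in these data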;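 also: 0% = DMSO alone and 100% = 87 µM carbachol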
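Material – zebrafish TRPN1-YFP in HEK293 cells · Doses – 3 µM single point · Schedule – dye 1 h 37 °C plus 30 min RT · Signal – Fluo-8 calcium fluorescence, excitation 470-495 nm, emission 515-575 nm · Read-out – % activation versus carbachol response · Control set – carbachol high, DMSO low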
GPR7 antag: blocks human GPR7 receptor signaling | GPR7-expressing cells, fluorescence antagonist assay | inhibition, % at 4.4 µM | 290,000 compounds, 1.1% hits | AID 1861; in the data active = inhibition above about 16%, passing the limit was not always enough;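 also: cells stimulated with the agonist NPW; 0% = agonist with vehicle and 100% = vehicle without agonist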
TRPML3 ag: agonists of human TRPML3 channel; 220,000 compounds, 0.29% hits; HEK293 TRPML3-YFP, Fluo-8 calcium fluorescence; 100% = the carbachol control signal; AID 1448; activation, % at 3 µM; Q8TDD5;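 active = activation above its plate's cutoff, the mean activation of the plate's test wells plus 3 SD, cut at about 12% in these data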;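 also: 0% = DMSO only wells and 100% = carbachol wells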
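Test system – HEK293 line with stable expression of human TRPML3-YFP channel · Control set – carbachol 87 µM final as high control (100%), DMSO as low control (0%) · Signal – Fluo-8 calcium dye fluorescence, ex 470-495, em 515-575 nm · Incubation – 1-h 37 °C dye load, 5-s basal, 120-s post-compound reads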
CHO parental Ca: signal in parental CHO cells, OX1R antagonist counter-screen. parental CHO-K1, ATP-induced calcium, Fluo-8 fluorescence. inhibition, % at 5.6 µM. 330,000 compounds, 0.63% hits. AID 463079;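 active = inhibition above that plate's mean sample inhibition plus 3 SD, cut at about 26% in these data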;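 also: 0% = ATP-challenged DMSO wells and 100% = DMSO wells without ATP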
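Assay system: untransfected parental CHO cell line. Also added: ATP agonist challenge. Dosing: one dose, 5.6 µM nominal. Measured by: Fluo-8 fluorescence. Read-out: % inhibition. Benchmarks: ATP wells versus no-ATP DMSO wells. Repeats: no replicates.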
OX1R antag-2: antagonists of human orexin 1 receptor (OX1R) | O43613 | OX1R-expressing cells, FRET antagonist read-out | inhibition, % at 6.6 µM | 330,000 compounds, 1.8% hits; in the data active = inhibition mostly above about 38%, no sharp cut-off; inactive = mostly below about 40%;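 also: 0% = agonist challenge alone and 100% = reference antagonist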
Active calls of the source: *; . = not tested or not shown.

SMILES	OX1R antag-1	TRPN1 ag	GPR7 antag	TRPML3 ag	CHO parental Ca	OX1R antag-2
Cc1cc(NC(=O)COC(=O)c2cc([N+](=O)[O-])ccc2N2CCOCC2)ccc1Br	-18	.	.	.	7	37*
Cc1csc2c(=O)n(CCO)c(=O)[nH]c12	-7	1	-3	1	0	6
Cc1ccc(Cc2cnc(NC(=O)c3ccco3)s2)cc1	-2	-1	3	0	-9	17
Cc1c(C#N)c(O)[nH]c(=O)c1N=Nc1ccc(S(N)(=O)=O)cc1	-8	.	4	.	2	41*
CC1Sc2ccc(S(=O)(=O)CCC(=O)N3CCN(c4cccc(Cl)c4)CC3)cc2NC1=O (centres undefined)	13	.	17	.	34*	14
CC(C)C(c1nnnn1C(C)(C)C)N1CCC(Cc2ccccc2)CC1 (centres undefined)	-5	1	1	1	42*	6
COc1ccc(C(=O)Nc2cccc3c2CCCC3)c(OC)c1	18	.	.	.	-38	57*
CC(Oc1ccccc1)C(=O)N1CCC2(CC1)CC(=O)c1ccccc1O2 (centres undefined)	-15	.	.	.	-13	26
Cc1ccc(-c2cc(C(=O)N3CCN(C(=O)c4ccco4)CC3)[nH]n2)cc1C	-17	.	1	.	-20	26
O=[N+]([O-])c1ccc2c(c1)nc1n2CCN(c2ccccc2)C1	-14	0	2	1	-7	17
N#CC(C#N)=NNc1ccc([N+](=O)[O-])cc1	2	-1	-12	1	-1	72*
O=C(COC(=O)c1ccc(Br)o1)Nc1ncc([N+](=O)[O-])s1	12	.	.	.	13	41*
CC1N(C(=O)N2CCOCC2)CCN1S(=O)(=O)c1ccc(Cl)cc1 (centres undefined)	5	.	-12	.	-1	7
C[C@H]1CN([C@@H](C)CO)C(=O)c2cccc(NS(=O)(=O)c3ccc(Cl)cc3)c2O[C@@H]1CN(C)CC1CCCCC1	-38	.	.	.	-8	3
CCCCn1c(SCC(=O)NNC(=O)c2ccccc2)n[nH]c1=O	-8	.	.	.	1	4
Cc1cccn2c(=O)c3cc(C(=O)NC4CCCCC4)c(=N)n(CCN4CCOCC4)c3nc12	-14	1	4	0	-2	63*
CC(=O)Nc1cccc(OCc2c(F)cccc2Cl)c1	-13	-1	-14	1	-13	32
CSc1ccc(S(=O)(=O)NCC(=O)OCC(=O)NCCc2ccccc2)cc1[N+](=O)[O-]	-22	.	.	.	-19	37*
Cc1ccc(S(=O)(=O)/C(C#N)=C/c2c(Oc3ccc(Cl)cc3)nc3c(C)cccn3c2=O)cc1	-10	1	-8	1	-10	12
Cc1ccccc1N(CC(=O)NCCSc1ccccn1)S(=O)(=O)c1ccccc1	-21	-1	-5	0	-31	40
CCSCCOC(=O)C1=C(C)NC(=O)NC1c1cc(OC)ccc1OC (centres undefined)	-22	-1	-15	-1	-4	13
Nc1ccccc1SC1CC(=O)N(c2ccc3c(c2)OCCO3)C1=O (centres undefined)	-17	5	-12	2	-18	7
O=C(O)CCCNc1cc(N2CCC3(CC2)OCCO3)c2noc3c2c1C(=O)c1ccccc1-3	0	-2	-10	-1	-11	65*
O=c1c2ccccc2nc2c3ccccc3cnn12	-19	1	-10	0	-10	41*
COC(=O)c1ccc(C(C(=O)NCc2ccccc2)N(Cc2cccs2)C(=O)c2cnccn2)cc1 (centres undefined)	-23	1	-4	0	-8	2
SMILES	OX1R antag-1	TRPN1 ag	GPR7 antag	TRPML3 ag	CHO parental Ca	OX1R antag-2
Cn1c(N)c(N=Nc2ccc(S(N)(=O)=O)cc2)c(=O)n(C)c1=O	-4	2	-8	2	14	60*
O=C(Nc1cccc(C(F)(F)F)c1)C1CCN(S(=O)(=O)c2ccc(N3CCCC3=O)cc2)CC1	48*	.	16	.	73*	30
C=CC[N@@+]12CC[C@]34c5ccccc5N5/C=C6\C7N(/C=C(\C53)[C@@H](C[C@@H]41)/C(=C/CO)C2)c1ccccc1[C@@]71CC[N@@+]2(CC=C)C/C(=C\CO)[C@@H]6C[C@@H]12 (some centres undefined)	-5	.	.	.	2	2
COc1ccc(-c2noc(CCC(=O)NCCc3ccccc3)n2)cc1OC	.	.	-7	.	.	.
CCOC(=O)N1CCC(N2CCN(S(=O)(=O)c3ccc([N+](=O)[O-])cc3)CC2)CC1	-9	3	-1	2	9	54*
COc1ccc(CNC(=O)C2CCN(C(=O)[C@@H]3Cc4ccccc4CN3)CC2)cc1	7	.	10	.	-16	11
COc1ccccc1N1CCN(C(c2ccc(C)cc2)c2nnnn2C(C)C)CC1 (centres undefined)	-18	-2	17	0	-3	14
O=C(CN1C(=O)COc2ccccc21)Nc1ccc(N2CCOCC2)cc1	-7	.	-12	.	5	26
CC(=O)c1ccc([N+](=O)[O-])c(CS(=O)(=O)c2ccc(Cl)cc2)c1	-27	.	15	.	1	29
C/C(=N/NC(=O)CN1CCN(Cc2ccccc2Cl)CC1)c1cccs1	-24	2	-15	1	-13	9
COc1ccc(CN(C(=O)CN2C(=O)COc3ccccc32)C2CCCC2)c(OC)c1	29	4	-8	2	-32	58*
C=CCN(CC=C)S(=O)(=O)c1ccc(NC(=S)NC(=O)c2ccco2)cc1	-1	0	6	1	6	24
Cc1ccc(-c2nc(N3CCOCC3)sc2C(=O)N2CCCCC2)cc1	-9	0	25*	-1	-31	18
c1ccc2nc3c(nc2c1)CCc1nonc1-3	7	0	-10	1	-2	44*
CN(C)/C=C/C(=O)c1ccc(Oc2ccccc2)cc1	0	-1	-2	0	-7	13
Cc1cc(/C=C2\NC(=S)N(C)C2=O)ccc1N1CCCC1	72*	32*	-8	12*	53*	26
N#Cc1ccc(C(=O)Nc2cc(C3CC3)nn2-c2ccccc2)cc1	-25	.	.	.	4	32
CCC(CC)=NNc1ccc([N+](=O)[O-])cc1[N+](=O)[O-]	-20	1	-9	1	-5	39
N#C/C(=C\c1coc2ccccc2c1=O)C(N)=S	-4	0	-8	1	-9	12
COc1ccc(/C=N/Nc2nncn2N)cc1Br	3	.	-10	.	-9	65*
COC(=O)[C@@]1(Cc2ccc(F)cc2)[C@H]2c3cc(C(=O)N4CCCC4)n(CCc4c[nH]c5ccc(OC)cc45)c3C[C@H]2CN1C(=O)c1ccccc1	-27	1	1	1	-19	25
N#Cc1cccc(NC(=O)COC(=O)c2cc(S(=O)(=O)Nc3ccccc3Cl)ccc2O)c1	15	.	.	.	4	38*
c1ccc(CCNc2ncnc3scc(C4COc5ccccc5O4)c23)cc1 (centres undefined)	17	-2	-17	-1	51*	17
COc1cc(CCC(=O)OCC(=O)Nc2ccc(F)c(F)c2F)cc(OC)c1OC	-17	.	-6	.	-18	16
N#Cc1ccc(OS(=O)(=O)c2ccc(-c3ccon3)s2)cc1	5	.	-1	.	34*	17
O=C(CN1C(=O)C(c2ccc(F)cc2)=NC12CCCC2)Nc1ccc(F)cc1	-16	7	-6	2	27*	12
O=C(c1ccc([N+](=O)[O-])o1)N1CCc2ccccc2C1	-24	-1	1	0	0	24
